{
  "source": "paper PMC2858377",
  "about": "(Nature structural & molecular biology, 2009)",
  "key": {"[1]": {"system": "cellular distribution of AUF1 and hnRNPA1 in HIRc-B cells", "test": "AUF1 and hnRNPA1 cellular distribution, HIRc-B cells", "assay_type": "cell-based", "details": "insulin 10^−6 M, 1h"}, "[2]": {"system": "nuclear/cytoplasmic distribution of KSRP in HIRc-B cells", "test": "KSRP sub-cellular localization, HIRc-B cells", "assay_type": "cell-based", "details": "insulin 10^−6 M, 1h; nuclear and cytoplasmic extracts"}, "[3]": {"molecular_target": "T1, 14-3-3ζ (Homo sapiens, UniProt P63104)", "T1 sequence (P63104 1-245)": "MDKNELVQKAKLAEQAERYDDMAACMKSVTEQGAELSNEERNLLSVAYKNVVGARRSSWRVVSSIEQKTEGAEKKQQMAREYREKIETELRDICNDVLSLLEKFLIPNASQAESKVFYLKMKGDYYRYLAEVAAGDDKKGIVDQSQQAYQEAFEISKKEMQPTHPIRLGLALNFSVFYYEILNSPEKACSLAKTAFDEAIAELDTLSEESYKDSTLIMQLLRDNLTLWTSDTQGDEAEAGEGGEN", "test": "Isothermal titration calorimetry of KH1-derived peptides with 14-3-3ζ", "assay_type": "binding", "details": "ITC, 200 μM 14-3-3ζ, 2 mM peptide, 30°C", "how_it_was_run": "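14-3-3ζ was dialysed into 10 mM Tris pH 7.4, 50 mM NaCl, 1 mM TCEP. It was titrated with phosphorylated or unphosphorylated KH1-derived peptide dissolved in the dialysis buffer, in a VP-ITC microcalorimeter. Concentrations given are 200 μM protein and 2 mM peptide; all runs were at 30 °C.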"}, "[4]": {"test": "Folding state by NMR", "assay_type": "physicochemical", "details": "for folding state (in words): SOFAST 15N-1H HMQC, 10 mM Tris-HCl pH 7.4, 50 mM NaCl, 1 mM TCEP", "how_it_was_run": "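KH1 (residues 130–218) was phosphorylated with active AKT1 and separated from unphosphorylated protein by gel filtration, with identity confirmed by mass spectrometry. Samples were exchanged into 10 mM Tris-HCl pH 7.4, 50 mM NaCl, 1 mM TCEP and examined by 15N-HSQC / SOFAST HMQC. Phospho-KH1 was then dephosphorylated with 100 U λ phosphatase (60 min, 37 °C), re-purified and re-examined. Heat-inactivated AKT1 and S193A mutant served as controls.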"}, "[5]": {"system": "AKT1", "test": "In vitro phosphorylation by AKT kinase", "assay_type": "biochemical", "details": "100 μM KH1, 1 μg recombinant active AKT1, 37°C, 48 hours"}, "[6]": {"molecular_target": "T1, 14-3-3ζ", "test": "SOFAST 15N-1H HMQC NMR titration of 14-3-3 into 15N-labelled KH1 / phospho-KH1", "assay_type": "binding", "details": "15 μM KH1 or phospho-KH1, KH:14-3-3 1:2 ratio", "how_it_was_run": "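15N-labelled KH1 or AKT1-phosphorylated KH1 in 10 mM Tris-HCl pH 7.4, 50 mM NaCl, 1 mM TCEP was mixed with 14-3-3ζ at a 1:2 ratio. SOFAST 15N-HMQC spectra were superimposed on free-domain spectra to track resonance broadening. For competition, the phosphorylated KH1 peptide was added to the phospho-KH1–14-3-3 complex at a 1:2:10 ratio.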"}, "[7]": {"test": "CD spectroscopy / thermal unfolding", "assay_type": "physicochemical"}, "[8]": {"system": "AU-rich RNA targets", "test": "KH domain–RNA binding by 15N-HSQC NMR titration", "how_it_was_run": "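Chemically synthesised RNA hexamers, used without further purification, were titrated into the 15N-labelled KH domain sample. 15N-HSQC spectra were acquired across the titration, with the protein in Tris-HCl pH 7.4/NaCl/TCEP buffer at 27°C.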"}, "[9]": {"system": "KSRP KH2", "test": "KH1–KH2 inter-domain interaction by 15N-HSQC NMR", "assay_type": "binding, human", "details": "15N-HSQC of KH1_143–218, KH2_233-305 and KH12_143–305"}},
  "note": "Entries after “also recorded” stand apart in the source; their conditions may differ.",
  "data": [
    {"molecule": "insulin: insulin treatment induces AKT activation in HIRc-B cells", "values": [
      {"measurement": "effect on AUF1 and hnRNPA1 distribution", "setting": "[1]", "value": "did not affect the cellular distribution of the ribo-nucleoproteins AUF1 and hnRNPA1"},
      {"measurement": "KSRP localization", "setting": "[2]", "value": "AKT activation promotes nuclear localization of KSRP"}
    ]},
    {"molecule": "non phosphorylated peptide: KH1-derived non-phosphorylated peptide used in ITC (YGLPERSVSLTGAPES)", "values": [
      {"measurement": "binding to 14-3-3ζ (in words)", "setting": "[3]", "value": "no binding is observed"}
    ]},
    {"molecule": "KH1: first KH domain of human KSRP (Ile130–Gly218) (protein, 15N-labelled) ISSQLGPIHPPPRTSMTEEYRVPDGMVGLIIGRGGEQINKIQQDSGCKVQISPDSGGLPERSVSLTGAPESVQKAKMMLDDIVSRGRGG", "values": [
      {"measurement": "folding state (in words)", "setting": "[4]", "value": "folded"},
      {"measurement": "phosphorylation efficiency", "setting": "[5]", "value": "~ 90%"},
      {"measurement": "interaction with 14-3-3 (change in spectrum)", "setting": "[6]", "value": "the two proteins are not interacting; also recorded: No appreciable change is observed in the spectrum of the domain"},
      {"measurement": "interaction with 14-3-3 (change in spectrum)", "setting": "[6]; listed as Non-phosphorylated KH1", "value": "not recognized by 14-3-3"},
      {"measurement": "fraction of unfolded protein", "setting": "[7]; 37°C", "value": "~ 16%"},
      {"measurement": "affinity for AU-rich sequences (in words)", "setting": "[8]; compared with the other KH domains", "value": "affinity substantially lower than that of the other KH domains"},
      {"measurement": "Kd", "setting": "[8]; read-out: Kd for AU-rich RNA, 5′-UAUUUA-3′ and 5′-UAUUAU-3′ RNAs, 25 μM 15N-labeled KH domain, 10 mM Tris-HCl pH 7.4, 100 mM NaCl, 1 mM TCEP, 27°C, too low to be accurately measured", "value": "> 1000", "unit": "µM"},
      {"measurement": "interaction of KH1 with KH2 (in words)", "setting": "[9]", "value": "KH1 and KH2 do not interact in a stable and specific way"}
    ]},
    {"molecule": "phospho-KH1: KSRP KH1 phosphorylated by AKT kinase at Ser193 (protein, phosphoserine at 193; 15N-labelled) ISSQLGPIHPPPRTSMTEEYRVPDGMVGLIIGRGGEQINKIQQDSGCKVQISPDSGGLPERSVSLTGAPESVQKAKMMLDDIVSRGRGG", "values": [
      {"measurement": "folding state (in words)", "setting": "[4]", "value": "unfolded"},
      {"measurement": "folding state (in words)", "setting": "[4]; listed as phosphorylated protein", "value": "essentially unfolded"},
      {"measurement": "folding after de-phosphorylation (in words)", "setting": "[4]; SOFAST HMQC after λ protein phosphatase, 100 Units, 60 minutes, 37 °C", "value": "removal of the phosphate group leads to complete refolding of the protein"},
      {"measurement": "interaction with 14-3-3 (change in spectrum)", "setting": "[6]", "value": "Selected resonances broaden substantially; also recorded: interacts with the protein"},
      {"measurement": "interaction with 14-3-3 (change in spectrum)", "setting": "[6]; listed as phosphorylated KH1", "value": "strong selective decrease in the intensity of the NMR signal of a small number of resonances"},
      {"measurement": "effect of temperature on CD spectrum", "setting": "[7]; CD at 20, 40, 60, 80 and 95 °C", "value": "The spectrum of the protein does not change with temperature; also recorded: The spectra do not change substantially at increasing temperatures"},
      {"measurement": "apparent percentage of unfolded peptidic chain", "setting": "[7]; CD, 20 °C, range expected for fully unfolded proteins 69.8-89.9 %", "value": 79.9, "unit": "%"}
    ]}
  ]
}
